Screening data from PubChem BioAssay.
OX1R antag-1 = human HCRTR1 antagonism; O43613; CHO/OX1R cells, Fluo-8 calcium fluorescence, orexin A; inhibition, % at 5 µM; hit rate 0.43% among 330,000;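 active = inhibition above its plate's threshold, mean inhibition of all tested compounds on the plate plus 3 SD, cut at about 37% in these data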
Target sequence (O43613 whole entry, looked up): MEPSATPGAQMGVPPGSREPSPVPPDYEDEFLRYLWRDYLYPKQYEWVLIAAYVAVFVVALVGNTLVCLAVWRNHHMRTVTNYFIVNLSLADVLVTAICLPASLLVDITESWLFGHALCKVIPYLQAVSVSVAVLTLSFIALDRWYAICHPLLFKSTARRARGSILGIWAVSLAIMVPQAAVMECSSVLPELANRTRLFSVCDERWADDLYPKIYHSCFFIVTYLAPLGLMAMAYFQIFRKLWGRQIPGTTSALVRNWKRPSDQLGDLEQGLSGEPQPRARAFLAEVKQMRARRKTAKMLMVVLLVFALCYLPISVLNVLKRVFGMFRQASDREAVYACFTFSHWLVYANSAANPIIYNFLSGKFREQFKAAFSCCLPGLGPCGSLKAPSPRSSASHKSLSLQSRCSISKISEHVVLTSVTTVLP
OX1R antag-2 = blocks the human orexin 1 receptor | OX1R-expressing cells, FRET antagonist read-out | hit rate 1.8% among 330,000 | O43613 | inhibition, % at 6.6 µM; in the data active = inhibition mostly above about 38%, no sharp cut-off; inactive = mostly below about 40%
EP2 antag = inhibitors of human EP2 prostaglandin E2 receptor; C6 glioma cells expressing human EP2, cAMP TR-FRET; cells stimulated with saturating PGE2; P43116; hit rate 0.52% among 260,000; inhibition, % at 25 µM;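 active = percent inhibition above 40 after rounding to a whole number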;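 note: rat C6 glioma host cells with rolipram phosphodiesterase inhibitor present; the protocol text gives 20 µM as final concentration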
GPR7 antag = human neuropeptides B/W receptor 1 antagonism; GPR7-expressing cells, fluorescence antagonist assay; inhibition, % at 4.4 µM; hit rate 1.1% among 290,000; AID 1861; in the data active = inhibition above about 16%, passing the limit was not always enough;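 note: cells stimulated with the agonist NPW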
EP2 mod = modulates human prostaglandin E2 receptor EP2 signaling | P43116 | EP2-expressing cells, cAMP HTRF FRET, PGE2 co-stimulation | induction, % at 25 µM | hit rate 0.83% among 260,000;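 active = compounds whose cAMP rise, as percent of the full-agonist control response, exceeds 60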;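 note: rat C6 glioma line stably carrying human EP2 under a CMV promoter; the protocol text gives 20 µM as final concentration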
CHO parental Ca = counter-screen: ATP calcium response change in parental CHO cells; AID 463079; hit rate 0.63% among 330,000; inhibition, % at 5.6 µM; parental CHO-K1, ATP-induced calcium, Fluo-8 fluorescence;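 active = inhibition above that plate's mean sample inhibition plus 3 SD, cut at about 26% in these data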
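Material: parental CHO cells / Compound: single nominal dose of 5.6 µM per compound / Signal: Fluo-8 fluorescence / Replicates: singlicate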
OX1R Ca confirm = confirmation of human orexin 1 receptor antagonists. hit rate 38% among 1,100. shares compounds with OX1R antag-1. inhibition, % at 5 µM. CHO/OX1R cells, orexin A calcium Fluo-8 fluorescence; in the data active = inhibition above about 29%
CHO Ca triplic = signal in parental CHO cells, OX1R antagonist counter-screen. shares compounds with OX1R antag-1. parental CHO-K1, ATP-induced calcium, Fluo-8 fluorescence. inhibition, % at 5.6 µM. hit rate 9.3% among 1,100;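 active = inhibition above a per-plate limit, the mean inhibition of that plate's test compounds plus 3 SD, cut at about 25% in these data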
OX1R HTRF conf = OX1R (human) antagonism, HTRF confirmed; shares compounds with OX1R antag-2; hit rate 49% among 1,800; inhibition, % at 6.6 µM; OX1R-expressing cells, HTRF antagonist assay; AID 492964; in the data active = inhibition above about 55%;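 note: CHO cells expressing OX1R stimulated with orexin A at about EC80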
CHO-K1 HTRF cnt = signal in parental CHO-K1 cells, OX1R antagonist counter-screen | shares compounds with OX1R antag-2 | HTRF counterscreen | inhibition, % at 6.6 µM | hit rate 48% among 1,800 | AID 493232; in the data active = inhibition above about 17%
Hits are given with their value; . = inactive; / = no result given. Shown are actives, neighbours in structure and some others; about 3.7% of the full set was active somewhere.

SMILES | OX1R antag-1 | OX1R antag-2 | EP2 antag | GPR7 antag | EP2 mod | CHO parental Ca | OX1R Ca confirm | CHO Ca triplic | OX1R HTRF conf | CHO-K1 HTRF cnt
O=C(CN1CCCCC1)Nc1ccc(C(F)(F)F)cc1Cl | . | . | . | . | . | . | / | / | / | /
COC(=O)c1cc(C(=O)OCC(=O)NC2CCCCCCC2)cc([N+](=O)[O-])c1 | . | . | / | / | / | . | / | / | / | /
O=C1c2ccccc2NC(c2c(Cl)cccc2Cl)N1Cc1ccccc1 (stereo unspecified) | . | 82 | . | . | . | . | . | . | . | .
C/C(=N\Nc1cccc([N+](=O)[O-])c1)c1ccccc1O | . | 76 | . | . | . | . | . | . | . | .
COc1ccccc1N(CC(=O)NCCSCc1cccc(C)c1)S(=O)(=O)c1ccccc1 | . | 70 | / | . | / | . | 41 | . | 78 | .
O=C(c1ccc(Cl)c(S(=O)(=O)N2CCCC2)c1)N1CCCCC1 | . | . | / | . | / | . | / | / | / | /
COc1ccc(Cn2cnc3c(N)c(C)c(C)cc32)cc1 | . | . | . | . | . | . | / | / | / | /
Cc1nc2ccc3nc(NC(=O)c4ccco4)sc3c2s1 | 61 | 72 | . | . | / | . | . | . | 84 | .
COCCNC(=O)C(c1ccc(C)cc1)N(Cc1ccccc1)C(=O)CCC(=O)Nc1ccccn1 (stereo unspecified) | . | 72 | / | . | / | . | 40 | . | 88 | .
C=CCNc1oc(-c2cccc3ccccc23)nc1C#N | 43 | 69 | . | . | . | . | . | . | 55 | .
Cc1c(NC(=O)c2c(N)n(-c3ccccc3)c3nc4ccccc4nc23)c(=O)n(-c2ccccc2)n1C | . | . | . | . | . | . | / | / | / | /
O=C(CN1C(=O)NC(c2ccccc2)(c2ccccc2)C1=O)NCCc1ccc(F)cc1 | . | 68.7 | / | / | / | . | 31.4 | . | 56.3 | .
COc1ccc(NC(=O)c2ccc(NC(=O)COC(=O)c3cnc(C)cn3)cc2)cc1 | . | . | / | / | / | . | . | . | / | /
COc1cccc(NC(=O)c2ccc(C(=O)c3ccccc3)o2)c1 | 53 | 100 | . | . | . | . | 33 | . | 78 | .
CNC(=O)COC(=O)c1ccc(OCC(=O)Nc2ccccc2OC)c(OC)c1 | . | . | . | . | . | . | / | / | / | /
Cc1cc(C(=O)NCc2cccc(Cl)c2)c2ccccc2n1 | . | 86.8 | / | . | / | . | 30.9 | . | 66.9 | .
O=C1NC[C@H](c2ccccc2)OC(=O)[C@H](Cc2ccc(F)cc2)C/C=C\C[C@H]1CC(=O)N(CCO)Cc1ccccc1 | 54 | 54 | / | / | / | . | 30 | . | . | .
COc1ccccc1N(CC(=O)NCCC1=CCCCC1)S(=O)(=O)c1ccccc1 | 63 | 85 | . | . | . | . | 45 | . | 87 | .
COc1ccccc1CCC(=O)OCC(=O)c1c(N)n(CC(C)C)c(=O)n(C)c1=O | . | 49 | / | / | / | . | 40 | . | . | .
CN(Cc1ccccc1)S(=O)(=O)c1ccc2c(c1)n(C)c(=O)c(=O)n2C | . | . | . | . | . | . | . | . | / | /
CC(NS(=O)(=O)c1ccc(OCC(=O)Nc2cccc([N+](=O)[O-])c2)cc1)c1ccccc1 (stereo unspecified) | 54 | 66 | . | . | . | . | 60 | . | 69 | .
Cc1ccsc1/C=N/N=C1\C(=O)Nc2ccccc21 | . | 91 | . | . | . | . | 36 | . | 93 | .
COC(=O)c1c(NC(=O)c2ccco2)sc(C(=O)Nc2cccc(C)c2)c1C | / | / | . | / | . | / | / | / | / | /
CCOc1ccc(S(=O)(=O)NCc2ccco2)cc1C | / | / | . | / | . | / | / | / | / | /
COCCNC(=O)C(c1ccc(C)cc1)N(Cc1cccs1)C(=O)CCC(=O)Nc1ccccn1 (stereo unspecified) | . | 75 | / | . | / | . | . | . | 82 | .
SMILES | OX1R antag-1 | OX1R antag-2 | EP2 antag | GPR7 antag | EP2 mod | CHO parental Ca | OX1R Ca confirm | CHO Ca triplic | OX1R HTRF conf | CHO-K1 HTRF cnt
Cc1ccc(SCc2c(C(=O)N/N=C/c3ccc4c(c3)OCO4)nnn2-c2nonc2N)cc1 | . | 60 | / | . | / | . | . | . | 82 | .
CCOC(=O)N1CCN(C(=O)CSc2ccc(-c3ccccc3)nn2)CC1 | . | 92 | . | . | . | . | . | . | 82 | .
COc1cccc(OC)c1OCCOc1ccccc1OC(C)C | . | . | . | . | . | . | / | / | / | /
CC(=O)Nc1ccc(S(=O)(=O)N(Cc2ccccc2)c2ccccc2F)cc1 | . | 63.1 | . | . | 64.2 | . | 33.8 | . | 56.1 | .
CCOc1ccc(-n2c(C)nc3c(cnn3-c3ccc(Cl)cc3)c2=O)cc1 | / | / | . | . | . | / | / | / | / | /
Cc1nc(CC(=O)Nc2nc(-c3ccccc3)cs2)cs1 | . | . | . | . | . | . | / | / | / | /
COc1ccc(NC(=O)CN(C)CC(=O)Nc2ccc3c(c2)CCC3)cc1 | . | . | . | . | . | . | / | / | / | /
CCc1nnc(SCC(=O)Nc2ccc3c(c2)OCO3)n1CC | . | . | / | . | / | . | / | / | / | /
CN(Cc1c(C(=O)N/N=C/c2cccc(O)c2)nnn1-c1nonc1N)c1ccccc1 | 84 | 87 | / | . | / | . | 71 | . | 88 | .
CSC1=NSC2=NC(=O)/C(=C/c3coc4ccccc4c3=O)C(=N)N12 | 66 | 78 | . | . | . | . | . | . | . | .
CCNc1oc(-c2cccc3ccccc23)nc1C#N | 55 | 89 | . | . | . | . | 39 | . | 78 | .
COc1ccc(OC)c(NC(=O)c2cc3ccccc3o2)c1 | 41 | 85 | . | . | . | . | . | . | . | .
Cc1ccc(-c2c(C(=O)N/N=C/c3ccc4c(c3)OCO4)nnn2-c2nonc2N)cc1 | . | 74 | / | . | / | . | . | . | 88 | .
Cc1ccc(-c2csc3nnc(SCC(=O)Nc4nsc(-c5ccccc5)n4)n23)cc1 | 67.9 | 81.8 | . | . | . | . | 48.5 | . | 91.2 | .
COc1ccc(-c2ccc(SCC(=O)c3cccs3)nn2)cc1 | . | . | . | . | . | . | / | / | / | /
O=C(O)c1ccc(NC2=C(N3CCOCC3)C(=O)c3ccccc3C2=O)cc1 | . | . | . | . | . | . | / | / | / | /
Nc1c(C(=O)c2ccc(Br)s2)oc2ccccc12 | . | 77 | . | . | . | . | . | . | 57 | .
Cc1ccc(-c2nc3ccccc3[nH]2)cc1NC(=O)c1sc2cc(Cl)ccc2c1Cl | 44 | 77 | . | . | . | . | 47 | . | 66 | .
